Data as given in ChEMBL document CHEMBL1145814, “Antiretroviral activity of semisynthetic derivatives of glycopeptide antibiotics” (J Med Chem, 2003).
≈ marks a conversion by molar mass, not a printed value.

What was measured:
Mus musculus [1] = species: Mus musculus; experiment: Effective concentration of compound required to protect C3H/3T3 embryo murine fibroblasts against the MSV induced transformation; type: functional, organism-based; conditions: Mus musculus, C3H/3T3
Procedure, shortened: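 Monolayer murine embryo fibroblast C3H/3T3 cultures were infected with Moloney murine sarcoma virus at 75 focus-forming units and cultured with test compound. Transformation was examined microscopically on day 6 postinfection. EC50 is the concentration protecting cells against MSV-induced transformation by 50%.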

Mus musculus [2] = species: Mus musculus; experiment: Minimal inhibitory concentration required to cause a microscopic detectable alteration of C3H/3T3 embryo murine fibroblast cell morphology; type: functional
Procedure, shortened: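 Uninfected C3H/3T3 murine embryo fibroblast cultures were exposed to test compound and checked microscopically for changes in cell morphology. The MIC is the concentration causing a microscopically detectable alteration of morphology.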

CCRF-CEM = experiment: Inhibitory concentration against proliferation of human T-lymphocytic (CEM) cells; type: functional, cell-based; conditions: Homo sapiens, CCRF-CEM
Procedure, shortened: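 (5–7.5) × 10^4 cells per well were incubated with test compound at 37 °C in a humidified CO2 atmosphere. L1210 murine leukemia cells grew for 48 h, and CEM and Molt4/clone 8 human lymphocytes grew for 72 h. Cells were then counted with a Coulter counter. IC50 is the concentration inhibiting proliferation by 50%.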

[3] = system: Human immunodeficiency virus 1; experiment: Effective concentration of compound required to protect human T-lymphocytic cells against the cytopathogenicity of HIV-1; type: functional, organism-based; conditions: Human immunodeficiency virus 1
[4] = system: Human immunodeficiency virus 2; experiment: Concentration required to protect human T-lymphocytic cells against the cytopathogenicity of HIV-2; type: functional, organism-based; conditions: Human immunodeficiency virus 2

| IC50 (CCRF-CEM) [µM] | EC50 [3] [µM] | EC50 [4] [µM] | Compound | EC50 (Mus musculus [1]) [µM] | MIC (Mus musculus [2]) [µM] |
| --- | --- | --- | --- | --- | --- |
| > 250 | 12 | 8 | O=C(NC1C(=O)NC2Cc3ccc(c(Cl)c3)Oc3cc4cc(c3O)Oc3ccc(cc3Cl)C(O)C3NC(=O)C(NC(=O)C4NC(=O)C(NC2=O)c2cc(O)cc(c2)Oc2cc1ccc2O)c1ccc(O)c(c1)-c1c(O)cc(O)cc1[C@H](C(=O)O)NC3=O)OCc1ccccc1 (some centres not stated) | 11 | > 100 |
| 220 | 6 | 8 | O=C1NC2C(=O)NC3C(=O)NC4C(=O)NC(C(=O)N[C@@H](C(=O)O)c5cc(O)cc(O)c5-c5cc4ccc5O)C(O)c4ccc(c(Cl)c4)Oc4cc3cc(c4O)Oc3ccc(cc3Cl)CC1NC(=O)C(/N=C(\S)Nc1ccccc1)c1ccc(O)c(c1)Oc1cc(O)cc2c1 (some centres not stated) | 7.5 | 100 (≈ 133 µg/mL) |
| 21 | 2.6 | 5.8 | CCCCCCCCCCNC(=O)[C@@H]1NC(=O)C2NC(=O)C(NC(=O)C3NC(=O)C4NC(=O)C(Cc5ccc(c(Cl)c5)Oc5cc3cc(c5O)Oc3ccc(cc3Cl)C2O)NC(=O)C(N)c2ccc(O)c(c2)Oc2cc(O)cc4c2)c2ccc(O)c(c2)-c2c(O)cc(O)cc21 (some centres not stated) | – | – |
| > 250 | 22 | 40 | NC(=O)CC1NC(=O)C(N)C(O)c2ccc(c(Cl)c2)Oc2cc3cc(c2O)Oc2ccc(cc2)C(O)C2NC(=O)C(NC(=O)C3NC1=O)c1ccc(O)c(c1)-c1c(cc(O)c(CNC3C4CC5CC(C4)CC3C5)c1O)[C@H](C(=O)O)NC2=O (some centres not stated) | 47 | > 100 |
| 60 | 2.5 | 6 | CCCCCCCCCCCCCCCCCCNCc1c(O)cc2c(c1O)-c1cc(ccc1O)C1NC(=O)C3NC(=O)C4NC(=O)C(Cc5ccc(c(Cl)c5)Oc5cc3cc(c5O)Oc3ccc(cc3Cl)C(O)C(NC1=O)C(=O)N[C@H]2C(=O)NC)NC(=O)C(N)c1ccc(O)c(c1)Oc1cc(O)cc4c1 (some centres not stated) | 4.7 | 100 (≈ 149 µg/mL) |

The next lines start with the compound.

| Compound | IC50 (CCRF-CEM) [µM] | EC50 [3] [µM] | EC50 [4] [µM] | EC50 (Mus musculus [1]) [µM] | MIC (Mus musculus [2]) [µM] |
| --- | --- | --- | --- | --- | --- |
| CN[C@H](CC(C)C)C(=O)N[C@H]1C(=O)N[C@@H](CC(N)=O)C(=O)N[C@H]2C(=O)N[C@H]3C(=O)N[C@H](C(=O)N[C@H](C(=O)O)c4cc(O)cc(O)c4-c4cc3ccc4O)[C@H](O)c3ccc(c(Cl)c3)Oc3cc2cc(c3O[C@@H]2O[C@H](CO)[C@@H](O)[C@H](O)[C@H]2O[C@H]2C[C@](C)(NCc3ccc(-c4ccc(Cl)cc4)cc3)C(O)[C@H](C)O2)Oc2ccc(cc2Cl)[C@H]1O (some centres not stated) [listing 1 of 2 here] | – | – | – | 7.7 | – |
| CN[C@H](CC(C)C)C(=O)N[C@H]1C(=O)N[C@@H](CC(N)=O)C(=O)N[C@H]2C(=O)N[C@H]3C(=O)N[C@H](C(=O)N[C@H](C(=O)O)c4cc(O)cc(O)c4-c4cc3ccc4O)[C@H](O)c3ccc(c(Cl)c3)Oc3cc2cc(c3O[C@@H]2O[C@H](CO)[C@@H](O)[C@H](O)[C@H]2O[C@H]2C[C@](C)(NCc3ccc(-c4ccc(Cl)cc4)cc3)C(O)[C@H](C)O2)Oc2ccc(cc2Cl)[C@H]1O (some centres not stated) [listing 2 of 2 here] | – | – | – | – | > 25 |
| CN[C@H](CC(C)C)C(=O)N[C@H]1C(=O)N[C@@H](CC(N)=O)C(=O)N[C@H]2C(=O)N[C@H]3C(=O)N[C@H](C(=O)N[C@H](C(=O)NCc4ccc(-c5ccc(Cl)cc5)cc4)c4cc(O)cc(O)c4-c4cc3ccc4O)[C@H](O)c3ccc(c(Cl)c3)Oc3cc2cc(c3O[C@@H]2O[C@H](CO)[C@@H](O)[C@H](O)[C@H]2O[C@H]2C[C@](C)(N)C(O)[C@H](C)O2)Oc2ccc(cc2Cl)[C@H]1O (some centres not stated) [listing 1 of 2 here] | – | – | – | > 2 | – |
| CN[C@H](CC(C)C)C(=O)N[C@H]1C(=O)N[C@@H](CC(N)=O)C(=O)N[C@H]2C(=O)N[C@H]3C(=O)N[C@H](C(=O)N[C@H](C(=O)NCc4ccc(-c5ccc(Cl)cc5)cc4)c4cc(O)cc(O)c4-c4cc3ccc4O)[C@H](O)c3ccc(c(Cl)c3)Oc3cc2cc(c3O[C@@H]2O[C@H](CO)[C@@H](O)[C@H](O)[C@H]2O[C@H]2C[C@](C)(N)C(O)[C@H](C)O2)Oc2ccc(cc2Cl)[C@H]1O (some centres not stated) [listing 2 of 2 here] | – | – | – | – | 20 (≈ 33 µg/mL) |
| NC(=O)C[C@@H]1NC(=O)C(N)C(O)c2ccc(c(Cl)c2)Oc2cc3cc(c2O)Oc2ccc(cc2)C(O)C2NC(=O)C(NC(=O)C3NC1=O)c1ccc(O)c(c1)-c1c(O)cc(O)cc1[C@H](C(=O)O)NC2=O (some centres not stated) | > 250 | 115 | > 250 | > 100 | > 100 |
